This passage reports growth and inhibition results from ChEMBL document CHEMBL3124806, “Imidazopyridine-fused [1,3]-diazepinones: synthesis and antiproliferative activity” (Eur J Med Chem, 2014).

The subject of one experiment is MDA-MB-435. The experiment is described as follows: Cytotoxicity against human MDA-MB-435 cells assessed as cell growth at 10 uM after 48 hrs by MTT assay relative to untreated control. It is filed as functional. Particulars: MDA-MB-435, 48 h, read-out: Activity. Put shortly:
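Melanoma lines grown at 37 °C in humidified 5% CO2: MDA-MB-435 in DMEM/Ham's F12 1:1 with 10% FCS and antibiotics, SK-MEL-2 in RPMI-1640 with 10% FCS. Cells plated 24 h, then exposed 48 h to 100–0.01 µM (dilutions from fresh 100 µM stock in medium). MTT 0.5 mg/mL added for 4 h, crystals dissolved in EtOH/DMSO 1:1, absorbance read at 540 nm. Mean ± SD of three independent experiments.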
In general terms: Tetrazolium assays rely on reduction of a dye to a coloured formazan, in cell work by metabolically active cells.

Another experiment is filed under the species Ovis aries. The experiment is described as follows: Inhibition of sheep brain tubulin polymerization at 100 uM after 40 mins by DAPI staining-based fluorescence assay. The procedure, abridged:
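Microtubular protein was purified from sheep brain by two assembly/disassembly cycles (37 °C/0 °C) in MES buffer (100 mM MES pH 6.6, 1 mM EGTA, 0.5 mM MgCl₂). Compound in DMSO was added to 10 µM tubulin with 10 µM DAPI and incubated 40 min at RT. GTP (1 mM) was then added, and assembly was followed by DAPI fluorescence at 37 °C.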

As usually defined, the inhibition is the share of the control response that was lost under treatment. Lower therefore signals a weak effect. Regarding `C[C@@H]1NC(c2ccc([N+](=O)[O-])cc2)=Nc2nc3ccccn3c2C1=O`, the growth at 10 µM with MDA-MB-435 came out at 99%. In addition, the inhibition in the experiment filed under Ovis aries amounted to 30%.
In the same order, the values of `C[C@@H]1NC(=O)Nc2nc3ccccn3c2C1=O` are 86% and 8%.
